Results on seven compounds are retold here after ChEMBL document CHEMBL3585252, “Selaginellin and biflavonoids as protein tyrosine phosphatase 1B inhibitors from Selaginella tamariscina and their glucose uptake stimulatory effects” (Bioorg Med Chem, 2015).

The target in series [1] is T1, Tyrosine-protein phosphatase non-receptor type 1 (Homo sapiens) (UniProt P18031).
T1 sequence (whole entry): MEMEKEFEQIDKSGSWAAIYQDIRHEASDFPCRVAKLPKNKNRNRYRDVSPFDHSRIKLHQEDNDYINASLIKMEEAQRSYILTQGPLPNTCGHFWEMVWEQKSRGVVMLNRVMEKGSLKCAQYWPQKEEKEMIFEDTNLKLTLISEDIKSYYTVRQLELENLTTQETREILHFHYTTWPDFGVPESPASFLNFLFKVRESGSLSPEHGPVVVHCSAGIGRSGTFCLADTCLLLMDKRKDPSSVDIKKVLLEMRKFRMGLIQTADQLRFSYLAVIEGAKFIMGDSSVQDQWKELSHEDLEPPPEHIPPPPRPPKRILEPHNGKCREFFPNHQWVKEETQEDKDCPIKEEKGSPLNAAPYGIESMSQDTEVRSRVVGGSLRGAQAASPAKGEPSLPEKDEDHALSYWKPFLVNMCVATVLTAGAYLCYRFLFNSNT
Briefly: (§1) Inhibition of human recombinant PTP1B using p-NPP as substrate preincubated for 10 mins followed by substrate addition measured after 20 mins by microplate reader analysis. In a few lines:
(§2)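 Enzyme inhibition was tested at graded concentrations. IC50 was obtained by regression analysis and reported as mean ± SD of three replicates.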

Series [2] deals with T2, Tyrosine-protein phosphatase non-receptor type 1 (Homo sapiens, UniProt P18031).
T2 sequence (P18031 whole entry): T1 sequence (whole entry)
Described as §1. The method in brief: as §2

Series [3] in a line: Cytotoxicity against mouse 3T3L1 cells assessed as inhibition of cell viability at 5 to 10 uM after 48 hrs by MTT assay. It counts as cell-based. As to conditions: 3t3-l1, 48 h. In a few lines:
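Differentiated 3T3-L1 adipocytes were exposed to compound at 5 and 10 µM without 2-NBDG. Viability was read by MTT assay.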
A general note: Tetrazolium assays rely on reduction of a dye to a coloured formazan, in cell work by metabolically active cells.

The target of series [4] is T3, Tyrosine-protein phosphatase non-receptor type 1 (Mus musculus) (UniProt P35821).
T3 sequence (whole entry): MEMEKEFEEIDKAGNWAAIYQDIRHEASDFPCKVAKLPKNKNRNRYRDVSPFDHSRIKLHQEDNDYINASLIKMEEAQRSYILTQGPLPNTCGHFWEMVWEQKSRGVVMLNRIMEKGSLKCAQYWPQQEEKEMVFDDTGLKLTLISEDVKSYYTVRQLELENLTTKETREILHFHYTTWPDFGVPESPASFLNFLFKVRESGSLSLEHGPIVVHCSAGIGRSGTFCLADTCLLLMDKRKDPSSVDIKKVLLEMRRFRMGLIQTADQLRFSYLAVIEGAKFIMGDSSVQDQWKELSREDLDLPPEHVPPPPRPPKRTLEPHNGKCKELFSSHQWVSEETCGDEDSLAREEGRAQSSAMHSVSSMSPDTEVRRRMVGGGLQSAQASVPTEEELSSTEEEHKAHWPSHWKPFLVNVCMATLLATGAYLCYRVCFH
Briefly: Inhibition of PTP1B in mouse 3T3L1 cells assessed as stimulation of 2-NBDG uptake preincubated for 24 hrs followed by 2-NBDG addition measured after 30 mins by fluorescence reader analysis. It counts as cell-based. As to conditions: 3T3-L1. The method in brief:
(§3)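 3T3-L1 preadipocytes were grown to confluence and differentiated for 8 days (days 0–8). Mature adipocytes were treated with compound at 5 and 10 µM, or with insulin at 100 nM; DMSO was the vehicle control. 2-NBDG was then added for 30 min. Uptake is expressed as fold induction over the DMSO control.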

Series [5] has as its target T3, Tyrosine-protein phosphatase non-receptor type 1 (Mus musculus). Briefly: Inhibition of PTP1B in mouse 3T3L1 cells assessed as stimulation of 2-NBDG uptake at 10 uM preincubated for 24 hrs followed by 2-NBDG addition measured after 30 mins by fluorescence reader analysis relative to control. It counts as cell-based. Particulars: 3T3-L1. The method in brief:
as §3

Series [6] concerns the target T2, Tyrosine-protein phosphatase non-receptor type 1. Briefly: Mixed-competitive inhibition of human recombinant PTP1B using p-NPP as substrate preincubated for 10 mins followed by substrate addition measured after 20 mins by Lineweaver-Burk/Dixon plot analysis. The method in brief:
(§4)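 Kinetic mode and Ki came from Lineweaver–Burk and Dixon plots of initial velocity at several substrate and inhibitor concentrations. Ki was read as the negative x-axis value where three Dixon lines intersect. Data are the mean reciprocal initial velocity, n = 3 replicates per substrate concentration.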

The target is the same in series [7]. Briefly: Uncompetitive inhibition of human recombinant PTP1B using p-NPP as substrate preincubated for 10 mins followed by substrate addition measured after 20 mins by Lineweaver-Burk/Dixon plot analysis. The method in brief: as §4
For series [8] the target is unchanged. Briefly: Competitive inhibition of human recombinant PTP1B using p-NPP as substrate preincubated for 10 mins followed by substrate addition measured after 20 mins by Lineweaver-Burk/Dixon plot analysis. The method in brief:
as §4

pIC50, pKi: −log10 of the molar value.

As to `O=c1cc(-c2ccc(O)c(-c3c(-c4ccc(O)cc4)oc4cc(O)cc(O)c4c3=O)c2)oc2cc(O)cc(O)c12` [TAIWANIAFLAVONE], the inhibition result in series [1] and in series [4] was “Dose-dependent effect” in each case. In addition, the pIC50 in series [2] was 5.27. Further, the Activity result in series [3] is reported as “Non-toxic”. Besides, in series [5], the fold change (FC) was 1.47. Further, in series [6], the pKi was 5.35.

Consider `O=C1C[C@@H](c2cc(-c3c(O)ccc4c(=O)cc(-c5ccc(O)cc5)oc34)c(O)cc2O)Oc2cc(O)cc(O)c21`, for which the inhibition entry in series [1] and in series [4] was “Dose-dependent effect” throughout. Besides, the pIC50 in series [2] was 5.01. Further, in series [3], the Activity result is recorded as “Non-toxic”. The pKi in series [7] is 4.98.

In the case of `O=C(O)c1c(-c2ccc(O)cc2)ccc(CO)c1C#Cc1ccc(O)cc1`, the inhibition entry in series [1] and in series [4] was “Dose-dependent effect” each time. In series [2], the pIC50 is 4.88. The Activity result in series [3] is recorded as “Non-toxic”. The fold change (FC) in series [5] was 1.24. Further, in series [6], the pKi is 4.84.

On to `O=c1cc(-c2ccc(O)c(-c3c(O)cc4oc(-c5ccc(O)cc5)cc(=O)c4c3O)c2)oc2cc(O)cc(O)c12` [ROBUSTAFLAVONE], for which the inhibition entry in series [1] and in series [4] was “Dose-dependent effect” in each case. Moreover, the pIC50 in series [2] was 5.21. The Activity result in series [3] is “Non-toxic”. Besides, the pKi in series [6] was 5.17.

In the case of `O=c1cc(-c2ccc(O)cc2)oc2c(-c3c(O)cc(O)c4c(=O)cc(-c5ccc(O)cc5)oc34)c(O)cc(O)c12` [CUPRESSUFLAVONE], the inhibition result in series [1] and in series [4] was “Dose-dependent effect” in each case. Also, in series [2], the pIC50 is 5.02. Further, the Activity result in series [3] was “Non-toxic”. For the same compound, the pKi in series [8] was 4.97.

With `O=c1cc(-c2ccc(O)c(-c3c(O)cc(O)c4c(=O)cc(-c5ccc(O)cc5)oc34)c2)oc2cc(O)cc(O)c12` [AMENTOFLAVONE], the inhibition entry in series [1] and in series [4] was “Dose-dependent effect” each time. Also, the pIC50 in series [2] was 5.13. Also, the Activity entry in series [3] was “Non-toxic”. Moreover, in series [6], the pKi was 5.11.

As to `O=c1c(-c2c(O)cc(O)c3c(=O)cc(-c4ccc(O)cc4)oc23)c(-c2ccc(O)cc2)oc2cc(O)cc(O)c12`, the inhibition result in series [1] and in series [4] was “Dose-dependent effect” throughout. Besides, the pIC50 in series [2] is 5.35. In series [3], the Activity entry is on record as “Non-toxic”. In addition, the fold change (FC) in series [5] was 1.44. Also, the pKi in series [6] is 5.34.

What is called pIC50 is the negative decadic logarithm of the IC50, by convention in mol/L. As usually defined, the pKi is −log10 of the Ki, conventionally taken in molar units.
